The nature of assay [1]: inhibitors of TNFa-induced NFkB p65 translocation, primary screen, imaging, HUVEC, MLSMR starter and 10KST1 sets (AID 438).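 Further: compound added about 3h40 before a 20 min TNFalpha stimulation.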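 On inhibition: signal is the nuclear over cytoplasmic p65 intensity ratio per well.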 The note with it: HUVEC TNFa-induced p65 nuclear translocation; cell count: measured here: nuclei count (cytotoxicity indicator), at 2.08 µM; inhibition: at 2 µM, stronger effect = higher value, 0% TNFa-plus-vehicle, 100% no-TNFa wells.
The nature of assay [2]: inhibitors of mutant huntingtin aggregation, primary screen, imaging, exon1htt(103Q)mCFP cells, high-content imaging (AID 483;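 active means visual image review flags a hit and inhibition of aggregation exceeds 20%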;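 further: compound exposure lasted 3 days before fixation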;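 on nuclei count: percent of the per-plate median nuclei count of sample wells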). The note with it: exon1htt(103Q)mCFP cell line, aggregate imaging, at 2 µM; inhibition of aggregation: stronger effect = higher value; nuclei count: measured here: cell count, toxicity.
Assay [3] is described as follows: inhibitors of E-selectin induction by TNFa, primary screen, imaging, HUVEC, immunofluorescence, MLSMR starter and 10KST1 sets (AID 487;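 active means visually confirmed hit in the image check and inhibition above 20%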;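 on inhibition: signal is fraction of cell area covered by stained E-selectin grains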;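 on nuclei count: 100% = median nuclei count of all wells on the same plate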). The conditions noted are these: HUVEC TNFalpha-induced E-selectin immunofluorescence imaging, at 2 µM; inhibition: stronger effect = higher value; nuclei count: measured here: cell number, toxicity.
For assay [4], the target named is Voltage-gated potassium channel subunit beta-2 (Rattus norvegicus) (UniProt P62483). As to the kind of experiment: KvBeta enzyme negative modulators, primary screen, biochemical, NADPH fluorescence (AID 622;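 active means fluorescence slope higher than the sample average by over 3 SD, cut at about -0.22 in these data, passing the limit was not always enough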;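 further: slope of raw intensity against log time taken from 70 to 1610 s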). The conditions noted are these: recombinant KvBeta, 4-cyanobenzaldehyde reduction, at 10 µM, stronger effect = higher value.
Assay [5] shares this target. Nature of the assay: KvBeta positive modulators, primary screen, biochemical, NADPH fluorescence (AID 623;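 active means NADPH fluorescence slope more negative than the mean of all samples by about 3 SD, 99.7% confidence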;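 further: fluorescence intensity change per second fitted from 20 to 320 s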). The note with it: Recombinant KvBeta, NADPH fluorescence decrease slope, 10 min; at 10 µM; stronger effect = lower value.
The target in assay [6] is Muscarinic acetylcholine receptor M4 (Homo sapiens) (UniProt P08173). Nature of the assay: compounds altering M4/GIRK thallium flux, either direction, primary screen, M4 allosteric agonist project, cell-based, HEK293 M4/GIRK, BTC-AM (AID 625;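 active means fluorescence slope after compound addition differing from the mean of all tested samples at 99.7% confidence, mostly higher but some lower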;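 further: thallium influx through GIRK channels coupled to M4 in HEK293 cells with BTC-AM dye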). The conditions noted are these: at 10 µM, actives lie on both sides. In short, it runs like this: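 Material – HEK293 cells with M4 receptor and GIRK channels · Buffer or medium – pH 7.3 thallium assay buffer · Doses – one dose, 10 µM final · Timing – cells overnight at 37 °C, BTC-AM loading 1 h, reads 2 min total · Measured by – kinetic fluorescence with BTC-AM dye · Controls – carbachol and DMSO controls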

Assay [7] in a line: inhibitors of Sendai virus-induced IRF3 signaling, primary screen, TLR/RLR signaling modifier project, cell-based, Sendai virus stimulus, luciferase, 10K MLSCN set (AID 602276;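 active means inhibition at or above 50% at 10 µM; inactive means inhibition below 50%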;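 further: firefly luciferase from ISG56 promoter only with Renilla not read in this screen; 0% = Sendai virus plus DMSO and 100% = medium plus DMSO without virus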). The note with it: HEK293 RL24 IRF3 luciferase reporter, at 10 µM, stronger effect = higher value. A general note: A reporter such as luciferase makes a cellular process visible.
The nature of assay [8]: inhibitors of poly I:C-induced TLR3 signaling, primary screen, cell-based, poly I:C stimulus, luciferase, 10K MLSCN set (AID 602277;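 active means inhibition of the reporter signal at or above 50%; inactive means inhibition below 50%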). The conditions noted are these: HEK293-TLR3 RL24 IRF3 luciferase reporter, at 10 µM, stronger effect = higher value.

SMILES strings stand for the structures. Activity calls are given as the source filed them.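 How the source made its calls, unless noted: active means inhibition above 20% together with a positive visual image hit; inconclusive means visual image hit but inhibition not above 20%; inactive means no visual image hit.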

Sequence of Voltage-gated potassium channel subunit beta-2 (Rattus norvegicus) (P62483 whole entry, looked up): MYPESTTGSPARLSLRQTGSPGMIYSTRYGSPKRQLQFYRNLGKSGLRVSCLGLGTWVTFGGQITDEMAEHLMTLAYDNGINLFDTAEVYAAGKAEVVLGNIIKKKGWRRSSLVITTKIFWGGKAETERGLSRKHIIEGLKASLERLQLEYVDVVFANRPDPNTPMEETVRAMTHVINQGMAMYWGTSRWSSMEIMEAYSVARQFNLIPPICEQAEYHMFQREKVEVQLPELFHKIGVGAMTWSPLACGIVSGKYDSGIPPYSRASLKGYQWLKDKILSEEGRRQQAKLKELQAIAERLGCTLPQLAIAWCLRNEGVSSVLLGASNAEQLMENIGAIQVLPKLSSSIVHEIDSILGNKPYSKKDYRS
Sequence of Muscarinic acetylcholine receptor M4 (Homo sapiens) (P08173 whole entry, looked up): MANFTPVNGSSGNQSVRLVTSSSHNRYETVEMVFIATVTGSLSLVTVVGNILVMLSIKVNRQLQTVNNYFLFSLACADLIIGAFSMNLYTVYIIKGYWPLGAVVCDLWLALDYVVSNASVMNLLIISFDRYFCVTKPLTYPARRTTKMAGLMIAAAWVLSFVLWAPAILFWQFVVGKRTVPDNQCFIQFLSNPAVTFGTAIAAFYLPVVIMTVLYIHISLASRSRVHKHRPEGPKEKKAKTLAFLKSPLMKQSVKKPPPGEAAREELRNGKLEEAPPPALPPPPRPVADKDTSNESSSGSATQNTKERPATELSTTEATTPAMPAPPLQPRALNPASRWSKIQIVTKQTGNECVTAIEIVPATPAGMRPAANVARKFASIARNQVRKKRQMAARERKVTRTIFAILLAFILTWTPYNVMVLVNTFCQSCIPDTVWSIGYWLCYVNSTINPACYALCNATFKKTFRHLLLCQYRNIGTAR

For `CCc1ccc(NS(=O)(=O)c2cccs2)cc1`, the cell count in assay [1] turned out to be 421. For the same compound, the inhibition in assay [1] is 4.3% (inactive); in assay [3], -82% (inactive); in assay [7], -6.86% (inactive); in assay [8], -9.13% (inactive). For the same compound, in assay [2], the inhibition of aggregation was -18.3% (inactive). For the same compound, the values for the nuclei count in assay [2] and in assay [3] were 105% and 109%, respectively. Also, the results for the fluorescence slope in assay [4] and in assay [6] were -0.634 (inactive) and 0.00357 (inactive), respectively. For the same compound, the NADPH fluorescence slope in assay [5] is 3e-06 (inactive).
`CCN1CCN(c2nc(-c3cccnc3)nc3ccccc23)CC1`: in assay [1], the cell count stood at 598. Moreover, the inhibition in assay [1] is 11.2% (inactive); in assay [3], -58.2% (inactive); in assay [7], 12.9% (inactive); in assay [8], 37.7% (inactive). Also, the inhibition of aggregation in assay [2] is -11.6% (inactive). Moreover, the nuclei count was 94.7% in assay [2] and 103% in assay [3]. In addition, the fluorescence slope in assay [4] was -0.468 (inactive); in assay [6], 0.00671 (inactive). Besides, the NADPH fluorescence slope in assay [5] is 2.1e-05 (inactive).
For `Cn1c2c(c(=O)[nH]c1=O)C(NC(=O)c1ccco1)(C(F)(F)F)C(=O)N2` (stereo not drawn), the cell count in assay [1] came out at 618. For the same compound, the inhibition in assay [1] is 8.2% (inactive); in assay [3] it was -95% (inactive); in assay [7] it was -2.84% (inactive); in assay [8] it was 6.27% (inactive). Moreover, the inhibition of aggregation in assay [2] is -9.2% (inactive). Further, the values for the nuclei count in assay [2] and in assay [3] were 108% and 135%, respectively. Moreover, the fluorescence slope in assay [4] was -0.542 (inactive); in assay [6], 0.00391 (inactive). Also, in assay [5], the NADPH fluorescence slope is -6.4e-05 (inactive).
Consider `COCC(=O)Nc1sc2c(c1C(=O)OC)C(C(=O)OC)CC2` (stereo not drawn), for which the cell count in assay [1] turned out to be 403. For the same compound, the inhibition was -3.4% (inactive) in assay [1], 9.9% (inactive) in assay [3], -8.7% (inactive) in assay [7] and 0.35% (inactive) in assay [8]. The inhibition of aggregation in assay [2] is -1.9% (inactive). For the same compound, the figures for the nuclei count in assay [2] and in assay [3] were 93.9% and 105%, respectively. For the same compound, the fluorescence slope is -0.481 (inactive) in assay [4] and 0.00577 (inactive) in assay [6]. In assay [5], the NADPH fluorescence slope is 7e-05 (inactive).
Take `Cc1cccc(N2CCN(S(=O)(=O)c3ccc4c(c3)CCC(=O)N4)CC2C)c1` (stereo not drawn): the cell count in assay [1] stood at 322. Further, the inhibition in assay [1] was 4.7% (inactive); in assay [3] it was -29.6% (inactive); in assay [7] it was 10.8% (inactive); in assay [8] it was 19.1% (inactive). Besides, in assay [2], the inhibition of aggregation is 8.5% (inactive). Further, the nuclei count in assay [2] turned out to be 123%; in assay [3], 126%. Besides, the fluorescence slope in assay [4] was -0.453 (inactive); in assay [6], 0.00513 (inactive). In assay [5], the NADPH fluorescence slope is -0.00034 (inactive).
As to `Cc1ccc(N2CCN(C(=O)c3ccccc3Br)CC2)c(C)c1`, in assay [1], the cell count was determined as 655. For the same compound, the inhibition in assay [1] is -20.4% (inactive); in assay [3], -13.4% (inactive); in assay [7] it was 15.2% (inactive); in assay [8], 23.3% (inactive). Also, in assay [2], the inhibition of aggregation was 0% (inactive). In addition, the nuclei count in assay [2] came out at 91.9%; in assay [3] it was 101%. Moreover, the figures for the fluorescence slope in assay [4] and in assay [6] were -0.532 (inactive) and 0.00352 (inactive), respectively. In addition, the NADPH fluorescence slope in assay [5] is 5.2e-06 (inactive).
As to `CCOc1ccc(CCNC(=O)CCc2nc(-c3ccc(OC)cc3)no2)cc1OCC`, in assay [1], the cell count was 322. In addition, the inhibition in assay [1] was -3.5% (inactive); in assay [3] it was -64.9% (inactive); in assay [7], 12.2% (inactive); in assay [8], 12.3% (inactive). For the same compound, in assay [2], the inhibition of aggregation was 1.2% (inactive). Besides, the nuclei count in assay [2] came to 87.7%; in assay [3], 146%. Further, the fluorescence slope in assay [4] is -0.529 (inactive); in assay [6], 0.00633 (inactive). Also, the NADPH fluorescence slope in assay [5] is 3.2e-05 (inactive).
For the compound `COc1ccc(-c2cn3cc(C)ccc3n2)cc1OC`, the cell count in assay [1] is 442. Moreover, the inhibition in assay [1] was -10.5% (inactive); in assay [3], -4.7% (inactive); in assay [7], 29.4% (inactive); in assay [8] it was -10.4% (inactive). Moreover, in assay [2], the inhibition of aggregation is -3.3% (inactive). In addition, the nuclei count in assay [2] was determined as 103%; in assay [3] it was 109%. In addition, the fluorescence slope was -0.357 (inactive) in assay [4] and 0.00466 (inactive) in assay [6]. For the same compound, in assay [5], the NADPH fluorescence slope was -3e-05 (inactive).

In general, inhibition refers to the drop in the measured response relative to a control, in per cent.

Values taken from PubChem BioAssay.
